The text below walks through data of ChEMBL document CHEMBL4513216, “Probing the Open Global Health Chemical Diversity Library for Multistage-Active Starting Points for Next-Generation Antimalarials” (ACS Infect Dis, 2020).

Each structure is given as a SMILES string.

The data set in a line: Toxicity liver stage against HepG2, at 10uM. To be noted: human, HepG2-A16-CD81EGFP cells; read-out: INHIBITION
In kind it is cell-based. Also on record: test concentration 10 uM, cell line HepG2-A16-CD81EGFP. Put shortly:
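Uninfected HepG2-A16-CD81EGFP cells, 3 × 10^3 per well, 1536-well, plated on prespotted compound at 10 μM final, parasite-free screening media added to match infected plates; puromycin 10 μM positive, DMSO 0.5% negative; run in parallel with 48 h PbLuc assay at 37 °C, 5% CO2; viability by CellTiter-Glo luminescence, normalized to controls.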
Turning to `O=C(c1sccc1-n1cnnn1)N1CCC(Cc2ccccc2)CC1`, the cytotoxicity at 10 µM was found to be 9.49%.
In the case of `CCOc1ccccc1-c1noc(CN(C)Cc2cnn(C)c2)n1`, the cytotoxicity at 10 µM is -6.98%.
Take `CN1CCN2C(=O)N(c3ccccc3)C[C@H]2C1`: the cytotoxicity at 10 µM came out at 3.7%.
As for `CO[C@@H]1CC[C@H]2[C@H]1OCCN2C(=O)c1ccco1`, the cytotoxicity at 10 µM was -148%.
With `CCCOc1ccc(C(=O)Oc2cc(=O)n3cccc(C)c3n2)cc1`, the cytotoxicity at 10 µM turned out to be 5.17%.
For the molecule `COc1cccc(CNC(=O)c2cccnc2N)c1`, the cytotoxicity at 10 µM is 20.1%.
`COc1ccc(C2CC(=O)Oc3cc(C)[nH]c(=O)c32)cc1` (stereo not given): the cytotoxicity at 10 µM was -3.16%.
Consider `COCC(C)(O)CNC(=O)COc1ccccc1OC` (stereo not given), for which the cytotoxicity at 10 µM was -12.2%.
For the molecule `O=C(c1ccc(=O)[nH]n1)N1CC(c2nc(Cc3ccccc3)no2)C1`, the cytotoxicity at 10 µM is -19.3%.
Consider `O=S(=O)(NCC1(O)CCOc2ccccc21)c1ccc(Br)s1` (stereo not given), for which the cytotoxicity at 10 µM stood at 1.43%.
Then `O=S(=O)(NC1=NCN(CCc2cccs2)CN1)c1ccc(F)cc1`, with -1.01%; and `Cc1ccoc1C(=O)N1CCO[C@H]2[C@H](OCC3CCOCC3)CC[C@@H]21`, with -6.42%; and `Cc1cccc(CN2C[C@@H]3CN(C(=O)NC(C)C)C[C@@H]3C2=O)c1`, with -12.9%.
As for `CC(C)CC(=O)N1CCN(C(=O)N(C)C)CC2(CC(=O)N(C)C2)C1` (stereo not given), the cytotoxicity at 10 µM was -20.3%.
In the case of `O=C1COC2(CCN(Cc3ccccn3)CC2)CN1CC1CC1`, the cytotoxicity at 10 µM worked out at 13.9%.
In the case of `Cc1c2ncn(CC(=O)N(C)C)c(=O)c2nn1C`, the cytotoxicity at 10 µM was -2.56%.
For `CCCn1cc(C(=O)n2nc(C)cc2C)c(S(=O)(=O)N2CCSCC2)n1`, the cytotoxicity at 10 µM is -10.1%.
For `Cc1cccc2c1cnn2CCCNC(=O)C(C)C` the value was -2.12%; for `CN(C)[C@@H]1CN(C(=O)c2cc3cccc(F)c3[nH]2)C[C@H]1O`, -1.49%; for `CC(C)NC(=O)C1(Cc2ccccc2-c2cncnc2)CCCNC1` (stereo not given), 3.67%.
`O=C(O)c1cccc(CN2CCCC(Cc3ccn[nH]3)C2)c1` (stereo not given): the cytotoxicity at 10 µM was found to be 5.39%.
With `Cc1cc(C)n(C2CCN(S(C)(=O)=O)CC2)n1`, the cytotoxicity at 10 µM was 15.7%.
For the molecule `c1ccc2ncc(CC3CCNCC3)cc2c1`, the cytotoxicity at 10 µM stood at 1.8%.
As for `COCC(=O)NC(CC(C)C)c1nc2cccnc2n1C` (stereo not given), the cytotoxicity at 10 µM was 15.2%.
With `CNC(=O)c1cnc(C)nc1CCNC(=O)CCc1ccccc1`, the cytotoxicity at 10 µM is -0.0555%.
`O=C(N[C@@H]1CC[C@@H](N2CCCC2)[C@@H]1O)c1cc2cccc(F)c2[nH]1`: the cytotoxicity at 10 µM was 2.91%.
`Cc1ccc(C)c(CC(=O)NC2CCCS(=O)(=O)C2)c1` (stereo not given): the cytotoxicity at 10 µM was -7.52%.
Then `Cc1ccc(CNCCC(O)(c2nccn2C)C(F)(F)F)o1` (stereo not given), with 1.18%.
For the molecule `CC(C)N(C)CCCNC(=O)c1cnn(C(C)C)c1C(F)(F)F`, the cytotoxicity at 10 µM is 5.31%.
Turning to `CN(c1nc(Cn2cc(Br)ccc2=O)cs1)C1CC1`, the cytotoxicity at 10 µM is 8.34%.
Take `CN1CCN(C(=O)C2(S(C)(=O)=O)CCCC2)Cc2ccccc21`: the cytotoxicity at 10 µM was -4.96%.
Consider `Cc1noc(C)c1C(C)NC(=O)N1CCC(NC(=O)c2ccsc2)CC1` (stereo not given), for which the cytotoxicity at 10 µM stood at 7.07%.
Take `CCN1CC(COC(=O)c2ccc(Br)cc2F)CC1=O` (stereo not given): the cytotoxicity at 10 µM is -2.45%.
Then `CCn1nc2c(cc1=O)CN(CCOc1cccc(C#N)c1)CC2`, with 4.67%; and `O=C(N1CCc2ccccc2CC1)C1(O)Cc2ccccc2C1`, with 10.8%.
As for `Cc1ccc(NC2CCN(C(=O)CCCc3ccccn3)CC2)nn1`, the cytotoxicity at 10 µM is 16.4%.
For `Cc1cccc(CS(=O)(=O)c2nnc(N3CCOCC3)s2)c1`, the cytotoxicity at 10 µM is -3.48%.
Then `O=C(NCCNS(=O)(=O)c1ccc(C(F)(F)F)cc1)c1ccoc1`, with -1.36%; and `O=C(CN1CCN(c2ccnc3c(F)ccc(F)c23)CC1)NC1CC1`, with -1.12%.
As to `CC(NCCN1CCN(C(=O)C2CCCC2)CC1)c1nccs1` (stereo not given), the cytotoxicity at 10 µM was -0.513%.
On to `Cc1cc(Cl)ccc1NCc1cnn(C2CCS(=O)(=O)C2)c1` (stereo not given), for which the cytotoxicity at 10 µM worked out at 6.51%.
With `COCCN(C(=O)c1ccn(-c2ccc(OC)cc2)n1)C(C)C(N)=O` (stereo not given), the cytotoxicity at 10 µM turned out to be 0.337%.
On to `Cc1cnc(-c2nc(-c3cccc(CN4CCOCC4)c3)no2)cn1`, for which the cytotoxicity at 10 µM is -4.21%.
For `CCOCC(=O)NS(=O)(=O)c1ccc(F)cc1C(F)(F)F`, the cytotoxicity at 10 µM came out at 3.25%.
In the case of `CC(CNC(=O)c1ccon1)Oc1cccc(Br)c1` (stereo not given), the cytotoxicity at 10 µM was -1.52%.
Then `CC(C)c1nnc(CN(C)C(c2ccccc2)c2ccc(F)cc2)o1` (stereo not given), with 15.5%.
Regarding `CC(=O)N1CCCN(C(=O)c2ccc(Sc3ccccn3)cc2)CC1`, the cytotoxicity at 10 µM came out at 10.9%.
As to `Cc1cc(OC(F)F)c(C(=O)N2CCC(N(C)C)CC2)s1`, the cytotoxicity at 10 µM is 6.9%.
In the case of `Cc1csc(CNc2cnn(C(C)C)c2)n1`, the cytotoxicity at 10 µM was determined as 9.45%.
On to `CC(CNC1CCN(Cc2ccncc2)CC1)c1ccc(F)cc1F` (stereo not given), for which the cytotoxicity at 10 µM is -9.73%.
For `CCc1ccc(C(=O)NCCCC2(C3OCCO3)CCOCC2)cc1`, the cytotoxicity at 10 µM was determined as 15.6%.
As for `CC(C)NC(=O)C1CCN(C(C)C(=O)N2CCc3sccc3C2)CC1` (stereo not given), the cytotoxicity at 10 µM turned out to be 5.52%.
`CC(C)OCCOCc1cccc(NC(=O)NCc2ccccn2)c1`: the cytotoxicity at 10 µM is -2.35%.
With `COc1ccc(-c2nc(CN3CC(n4nc(C)cc4C)C3)no2)cc1`, the cytotoxicity at 10 µM is -3.88%.
Consider `CCN(CC)c1ccc(NS(=O)(=O)c2cnn(C)c2)cn1`, for which the cytotoxicity at 10 µM is -7.12%.
Then `CC(C)c1nc(CN(C)C(=O)CCS(=O)(=O)c2ccccc2)no1`, with -20.3%; and `CCC(OC)C(=O)NCC1CCN(c2cnn(C)c(=O)c2)CC1` (stereo not given), with 7.35%; and `CN1CC2(CCCN(C(=O)c3cnc4ccc(F)cc4c3O)C2)OC1=O` (stereo not given), with 6.25%.
For `CCn1ncnc1C(C)NC(=O)CC1CCN(C(C)C)CC1` (stereo not given), the cytotoxicity at 10 µM was -133%.
For `OC1CCN(CCCn2ccnc2-c2c[nH]cn2)CC1`, the cytotoxicity at 10 µM was -1.57%.
On to `O=c1c(CN2CCOCC2)coc2ccc(Cl)cc12`, for which the cytotoxicity at 10 µM is -3.73%.
As to `Cn1c(Cn2ccnc2)nnc1C1CCCN(CC(C)(C)C)C1` (stereo not given), the cytotoxicity at 10 µM was 3.89%.
As for `C/C=C(\C)CN1C[C@H](c2cccc(OC)c2)[C@@H](N)C1`, the cytotoxicity at 10 µM was 3.49%.
Then `COc1cccc(F)c1C(=O)N1C[C@@H](CN(C)CCO)[C@@H](CO)C1`, with -5.88%; and `O=S1(=O)C[C@@H]2[C@H](C1)N(Cc1ncc[nH]1)CCN2CC1CC1`, with -7.18%; and `CCC(O)CNC(=O)C1(N(C)Cc2ccccc2)Cc2ccccc2C1` (stereo not given), with 7.62%.
For `CCCS(=O)(=O)N1CCN(c2cc(-n3nc(C)cc3C)nc(C)n2)CC1`, the cytotoxicity at 10 µM is -13.7%.
For `Cc1nc(O)c2nnn(C[C@H]3CCCN3C(=O)CCC3CCCC3)c2n1` the value was 5.02%; for `Cc1nc(CN2CCCC(c3cc(C(N)=O)[nH]n3)C2)oc1C` (stereo not given), -31.2%.
For `Cc1cc(C(=O)O)cc(S(=O)(=O)Nc2ccc3c(c2)OCCO3)c1C` the value was -3.95%.
Take `CS(=O)(=O)NCC1CCCN(C(=O)CCCc2ccccc2)C1` (stereo not given): the cytotoxicity at 10 µM was -2.78%.
For `Cc1nc(C)n(CC2CCCN(CC(=O)Nc3ccncc3)C2)n1` (stereo not given) the value was -5.75%.
As for `Cc1cc(NC(=O)NCC(CC(C)C)N2CCOCC2)n(C)n1` (stereo not given), the cytotoxicity at 10 µM is -15%.
Turning to `Cc1ccc(-c2nc(CN3CCCC3Cn3cncn3)co2)cc1` (stereo not given), the cytotoxicity at 10 µM was -7.29%.
In the case of `CC(O)CN1CCN(C(=O)c2cccn2Cc2ccccc2)CC1` (stereo not given), the cytotoxicity at 10 µM is -8.87%.
Turning to `CCn1c(CNCC2CCCN2c2cccnn2)nc2ccccc21` (stereo not given), the cytotoxicity at 10 µM is -10.2%.
For the molecule `O=C(NCCNc1ncccn1)N1CCCC1`, the cytotoxicity at 10 µM is -12.8%.
Consider `O=C(NCc1cccnc1-n1cncn1)c1ccc2c(c1)CCO2`, for which the cytotoxicity at 10 µM is -14.2%.
`Cc1ncc(C(=O)NCCNc2ncccc2C#N)s1`: the cytotoxicity at 10 µM was -8.18%.
Regarding `Cc1nc(CN(C)C2CCN(CCCOc3ccc(F)cc3)C2)no1` (stereo not given), the cytotoxicity at 10 µM is -8.27%.
With `CCc1nc(CN(C)C2CCN(CCOc3ccccc3)C2)no1` (stereo not given), the cytotoxicity at 10 µM was -34.6%.
On to `CCn1c(CN2CCCN(C(=O)OC)CC2)nc2c(F)cccc21`, for which the cytotoxicity at 10 µM is -8.6%.
`O=C(Cc1ccc2c(c1)OCCO2)NC1CCCC1`: the cytotoxicity at 10 µM was -3.07%.
Take `Fc1ccc(-c2nnc(CN3CCn4c(nnc4C4CC4)C3)o2)cc1`: the cytotoxicity at 10 µM was 0.577%.
As for `Cc1ccc(-c2nc(CN3CCc4nn(C)c(=O)cc4C3)co2)cc1`, the cytotoxicity at 10 µM was -11.6%.
For `Cn1ccnc1N1CCN(C(=O)Cc2ccc(F)cc2)CC1` the value was 4.73%; for `CCN1CCn2c(C)cnc2C12CCN(C(=O)CC(C)C)CC2`, -5.93%; for `CCOC(=O)[C@]12CCCN(Cc3ccco3)C[C@H]1CN(CCN(C)C)C2`, -17.9%.
`COCc1cnc2n1CCN(Cc1cccnc1)C2C` (stereo not given): the cytotoxicity at 10 µM was -8.79%.
For `CCN(C)C1COC2(CCN(C(=O)c3cccc(Cl)c3)CC2)C1` (stereo not given) the value was -5.66%.
Then `CO[C@H]1CCN(C(=O)c2ccsc2)[C@@H]2CN(CC3CC3)C[C@H]12`, with 1.64%; and `CN(C)CCN1CCC2(CCN(C(=O)c3cccc(F)c3)CC2)C1=O`, with -6.19%; and `CS(=O)(=O)N1C[C@@H]2C[C@H](C(=O)N3CCOCC3)[C@H](C1)O2`, with -2.92%.
Consider `CSc1ncccc1C(=O)N1C[C@@H]2CC[C@H]1CN(c1cnccn1)C2`, for which the cytotoxicity at 10 µM was -2.72%.
Consider `Cc1nonc1CC(=O)N1C[C@H]2CC[C@@H](C1)N(Cc1ccccc1)C2=O`, for which the cytotoxicity at 10 µM is -11.6%.
